NPY Y2 blocker – blocks the human neuropeptide Y Y2 receptor. inhibition, % at 2.7 µM. 140,000 compounds, 0.99% hits. NPY-Y2 expressing cells, antagonist mode;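 also: 0% = vehicle with agonist challenge and 100% = reference antagonist with challenge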
NPY-Y1 PAM-ag – human NPY-Y1 potentiation or agonism, primary screen | P25929 | NPY-Y1 expressing cells, potentiator/agonist activation | activation, % at 3.6 µM | 220,000 compounds, 0.37% hits; in the data active = activation above about 33%, passing the limit was not always enough;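 also: cells stimulated with NPY at EC10 then isoproterenol at EC100; 0% = low agonist plus stimulus and 100% = saturating agonist plus stimulus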
Target sequence (P25929 whole entry, looked up): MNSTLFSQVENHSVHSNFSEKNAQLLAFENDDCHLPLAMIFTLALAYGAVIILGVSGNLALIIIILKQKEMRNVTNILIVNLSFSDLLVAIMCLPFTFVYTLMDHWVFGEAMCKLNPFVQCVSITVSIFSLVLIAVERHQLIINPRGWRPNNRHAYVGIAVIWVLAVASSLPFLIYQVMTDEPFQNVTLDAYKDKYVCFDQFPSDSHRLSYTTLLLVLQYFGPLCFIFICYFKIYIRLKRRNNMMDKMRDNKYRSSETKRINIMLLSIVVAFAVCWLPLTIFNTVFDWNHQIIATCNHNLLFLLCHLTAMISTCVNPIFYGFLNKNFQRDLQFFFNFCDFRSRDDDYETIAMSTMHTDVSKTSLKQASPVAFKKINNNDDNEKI
NPY-Y2 PAM-ag – potentiators or agonists of human neuropeptide Y receptor Y2. P49146. cells expressing NPY-Y2, potentiator/agonist read-out. activation, % at 3.6 µM. 220,000 compounds, 0.45% hits; in the data active = activation above about 27%;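 also: cells stimulated with NPY near EC25 plus isoproterenol at EC100; 0% = vehicle plus submaximal agonist and 100% = vehicle plus saturating agonist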
NPY Y1 blocker – antagonists of human neuropeptide Y receptor Y1 | 200,000 compounds, 1% hits | HEK293-CNG Y1 cells, membrane potential fluorescence; NPY at EC95, then isoproterenol | P25929 | inhibition, % at 3.6 µM;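 active = inhibition above the campaign mean inhibition of all tested compounds plus 3 SD, cut at about 20% in these data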;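 also: 0% = DMSO wells given NPY plus isoproterenol and 100% = isoproterenol alone without NPY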
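Material: HEK293 Y1/CNG channel cell line | Also added: NPY (25 nM), isoproterenol (1 µM), Ro 20-1724 (25 µM) | Compound: One concentration, 3.6 µM, in 0.4% DMSO | Schedule: 3 h dye uptake, 1 h room-temperature compound, 45 min post-isoproterenol | Signal: Membrane-potential fluorescent dye readout | Read-out: % inhibition of NPY effect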
S1P4 ag – human S1P4 receptor agonism | O95977 | S1P4-expressing cell line, agonist reporter assay | activation, % at 4.98 µM | 220,000 compounds, 0.35% hits | AID 1509; in the data active = activation above about 11%;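 also: 0% = DMSO vehicle and 100% = reference agonist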
S1P4 antagonist – human S1P4 receptor antagonism | S1P4-expressing cells, antagonist mode, reporter read-out | inhibition, % at 4.98 µM | AID 1510 | 220,000 compounds, 0.26% hits; in the data active = inhibition above about 29%;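 also: 0% = wells stimulated with agonist and 100% = vehicle wells without agonist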
NPY1 antag conf – confirmation of human neuropeptide Y receptor Y1 antagonists | shares compounds with NPY Y1 blocker | HEK293-CNG NPY-Y1, membrane potential fluorescence, cAMP; NPY challenge against isoproterenol-raised cAMP | inhibition, % at 3.6 µM | 1,200 compounds, 21% hits | AID 1254; in the data active = inhibition above about 20%;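 also: 0% = vehicle with agonist plus stimulus and 100% = stimulus alone without agonist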
NPY2 antag ctr – human NPY-Y2 antagonism in NPY-Y1 counter-screen. AID 1255. 1,200 compounds, 28% hits. HEK293 NPY-Y2 CNG membrane potential fluorescence; cells given NPY, then isoproterenol. inhibition, % at 3.6 µM. shares compounds with NPY Y1 blocker;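 also: 0% = DMSO with agonist challenge and 100% = reference antagonist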
Numbers without * were called inactive; . = no result given. Shown are actives, neighbours in structure and some others; about 2.4% of the full set was active somewhere. Rule as the data show it, unless noted: active = inhibition above about 17%; inactive = the rest.

SMILES	NPY Y2 blocker	NPY-Y1 PAM-ag	NPY-Y2 PAM-ag	NPY Y1 blocker	S1P4 ag	S1P4 antagonist	NPY1 antag conf	NPY2 antag ctr
O=C(N/N=C/c1ccc(Br)s1)c1c[nH]c2ccccc12	3	8	-6	20*	1	-9	0	0
COc1ccc(/C=C2\SC(=S)N(CC3CCCO3)C2=O)cc1 (configuration not stated)	.	11	10	.	1	-1	.	.
COc1cccc(CNC23CC4CC(CC(C4)C2)C3)c1OCc1ccccc1	.	-90	-23	165*	-2	19	114*	84*
Cc1cc(C)c(OC2(c3ccccc3)OC(=O)c3ccccc32)c(C)c1 (configuration not stated)	16	-8	-17	31*	1	-7	11	7
N=C1C(c2nc3ccccc3s2)=C(O)CN1NC(=O)c1c[nH]c2ccccc12	.	18	16	28*	2	0	26*	28*
CSCC[C@H](NC(=O)c1ccc(Cl)c([N+](=O)[O-])c1)c1nc2ccccc2[nH]1	-3	38	9	-4	-1	4	.	.
CS(=O)(=O)N1CC(C(=O)NC2CCCC2)Oc2ccc(Cl)cc21 (configuration not stated)	1	8	-8	0	0	-19	.	.
CCOc1ccc(CCNC(=O)COC(=O)/C=C/c2ccc(OCC#N)c(OC)c2)cc1OCC	0	-4	-19	2	-1	-15	.	.
CCOC(=O)c1sc(NC(NC(=O)c2ccco2)(C(=O)OC)C(F)(F)F)nc1C (configuration not stated)	5	2	-13	32*	2	0	8	13
O=C(c1cc(COc2ccc(F)cc2Cl)on1)N1CCc2ccccc2C1	.	-39	-9	31*	1	0	13	13
CCCCCn1c(=NC(C)=O)c(C#N)cc2c(=O)n3ccccc3nc21	0	-8	-4	-5	1	-11	.	.
S=c1[nH]nc(-c2ccc3ccccc3n2)o1	12	-3	-11	20*	-1	-17	11	7
CC(=O)NC1C(=O)N=C(SC(C)C(=O)Nc2cccc(Cl)c2)NC1=O (configuration not stated)	.	15	-5	7	2	-8	.	.
CCOC(=O)C1CCN(C(=O)CCS(=O)(=O)c2ccc3c(c2)CC(C)N3C(=O)CC)CC1 (configuration not stated)	.	-6	12	37*	1	2	3	3
CCOc1ccc(N=c2oc3cc(O)ccc3cc2C(=O)NCC2CCCO2)cc1 (configuration not stated)	6	2	-3	7	5	-10	.	.
CC1CCN(C(=O)CSc2nc3ccccc3c(=O)n2Cc2ccc3c(c2)OCO3)CC1	12	-43	-20	21*	3	-29	4	6
CN(C(=O)c1ccccn1)C1(C(=O)NC2CCCCC2)CCCCC1	8	9	-3	7	0	-6	.	.
C=CCSC1=N/C(=C\c2cc(OCC)c(OC(C)=O)c([N+](=O)[O-])c2)C(=O)S1	-2	1	7	8	1	-17	.	.
Cc1cc(C(=O)NNc2ccc(Cl)cc2)no1	.	4	13	.	-1	3	.	.
CCc1nccn1S(=O)(=O)c1ccc2ccc(C)cc2c1	15	-36	-43	34*	1	7	16	15
Cc1ccc(C(=O)c2c(NC(=O)c3ccccc3C)sc(C)c2C)cc1	3	-66	-31	23*	0	0	17	36*
O=C(O)c1cc(-c2ccccc2)n(-c2ccccc2)n1	11	-20	-11	24*	0	-10	5	10
COC(=O)c1c(C)[nH]c(C)c1-c1ccccc1Cl	3	0	19	4	3	-2	.	.
CC(C)C(c1nnnn1Cc1ccco1)N1CCN(C2CCCC2)CC1 (configuration not stated)	8	1	2	6	0	-9	.	.
